The text below walks through data of ChEMBL document CHEMBL1125870, “Chemical and biological studies on a series of lipid-soluble (trans-(R,R)- and -(S,S)-1,2-diaminocyclohexane)platinum(II) complexes incorporated in liposomes” (J Med Chem, 1991).

Series [1] deals with Mus musculus. As to the kind of experiment: Compound was tested for its efficacy against L1210 Leukemia in mice at a dose of 25 mg/kg through intraperitoneal route.(Treatment schedule day is 1). Format: functional, organism-based. More on the design: dose 25 mg/kg. The method, boiled down:
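Six B6D2F1 mice per group, 20-25 g, inoculated ip with 10^6 L1210/0 cells on day 0. A single ip dose of liposomal Pt (DMPC:DMPG 7:3 multilamellar vesicles in 0.9% NaCl) was given on day 1; doses of 12.5, 25 and 50 mg/kg were tested. %T/C = median survival treated/control ×100; study ended day 60; mean of three experiments.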

For series [2], the species on record is Rattus norvegicus. Nature of the series: Compound was tested for the subacute single dose from the toxicity studies in rats. As to conditions: in vivo. Format: organism-based.
The test system of series [3] is Mus musculus. As to the kind of experiment: Compound was tested for its efficacy against L1210 / cisplatin Leukemia in mice at a dose of 25 mg/kg through intraperitoneal route.(Treatment schedule day is 1,5,9). Format: functional, organism-based. More on the design: dose 25 mg/kg. The method, boiled down: (§1)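 L1210/cisplatin cells (NCI repository) passaged weekly ip in BDF1 mice. Groups of six B6D2F1 mice, 20-25 g, inoculated ip with 10^6 cells on day 0, then given liposomal Pt (DMPC:DMPG 7:3 multilamellar vesicles in 0.9% NaCl) or cisplatin ip on days 1, 5 and 9. Read-out %T/C = median survival treated/control ×100; study ended day 60; average of two experiments.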

The test system of series [4] is Mus musculus. As to the kind of experiment: Compound was tested for its efficacy against L1210 Leukemia in mice at a dose of 25 mg/kg through intraperitoneal route.(Treatment schedule day is 1,5,9). It is filed as functional, organism-based. More on the design: dose 25 mg/kg. The gist of the method: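 L1210/0 leukemia passaged weekly ip in BDF1 mice. Six B6D2F1 mice per group (20-25 g) received 10^6 cells ip on day 0. Liposomal Pt (DMPC:DMPG 7:3 MLVs in 0.9% NaCl) or cisplatin was given ip on days 1, 5, 9; doses tested 12.5, 25, 50 mg/kg. Optimal dose is the highest %T/C without toxic deaths. %T/C is from median survival; study ended day 60; average of two experiments.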

Series [5] relates to Mus musculus. As to the kind of experiment: Compound was tested for its efficacy against L1210 Leukemia in mice at a dose of 5 mg/kg through intraperitoneal route.(Treatment schedule day is 1,5,9). More on the design: dose 5 mg/kg. Format: functional, organism-based.
Series [6] has as its system Mus musculus. As to the kind of experiment: Compound was tested for its efficacy against L1210 / cisplatin Leukemia in mice at a dose of 5 mg/kg through intraperitoneal route.(Treatment schedule day is 1,5,9). It is filed as functional, organism-based. More on the design: dose 5 mg/kg. The method, boiled down: as §1
For series [7], the species on record is Rattus norvegicus. As to the kind of experiment: Compound was tested for the subacute single dose from the toxicity studies in rats. It is filed as organism-based. As to conditions: in vivo.

Regarding “Pt (2,2-dimethyl-4-ethylhexanoato)2((R,R)-dach)”, the T/C in the series on Mus musculus [1] came to 212%.

Turning to “Pt (2,2-diethylhexanoato)2((R,R)-dach) [listing 1 of 2 here]”, the LD50 in the series listed under Rattus norvegicus [2] was found to be 80.8 mg/kg.

The substance “Pt (2,2-diethyl-4-methylpentanoato)2((S,S)-dach) [listing 1 of 2 here]” yielded a T/C with Mus musculus [1] of 160%.

For “Pt (2,2-diethylhexanoato)2((R,R)-dach) [listing 2 of 2 here]”, the T/C is 231% with Mus musculus [3], 253% with Mus musculus [1] and 257% with Mus musculus [4].

As for CISPLATIN [listing 1 of 2 here], the T/C in the series on Mus musculus [1] stood at 175%; with Mus musculus [5], 220%; in the series with Mus musculus [6] it was 112%.

Substance “Pt (2,2-dimethyloctanoato)2((R,R)-dach) [listing 1 of 2 here]” registered an LD50 in the series listed under Rattus norvegicus [2] of 94.5 mg/kg.

With “Pt (2,2-dimethyloctanoato)2((S,S)-dach) [listing 1 of 2 here]”, the LD50 in the series listed under Rattus norvegicus [2] worked out at 87 mg/kg.

With “Liposomal preparation of (ttans-(R,R)-dach)Pt complex containing isomeric mixture of neodecanoic acid (L-NDDP) [listing 1 of 2 here]”, the T/C was found to be 200% in the series on Mus musculus [3], 187% with Mus musculus [1] and 312% in the series with Mus musculus [4].

“Pt (2,2-diethyl-4-methylpentanoato)2((S,S)-dach) [listing 2 of 2 here]” had an LD50 in the series listed under Rattus norvegicus [7] of 81 mg/kg.

The substance CISPLATIN [listing 2 of 2 here] yielded an LD50 in the series filed under Rattus norvegicus [2] of 17.5 mg/kg.

In the series filed under Rattus norvegicus [2], “Liposomal preparation of (ttans-(R,R)-dach)Pt complex containing isomeric mixture of neodecanoic acid (L-NDDP) [listing 2 of 2 here]” gave an LD50 of 54 mg/kg.

Consider “Pt (2,2-diethylhexanoato)2((S,S)-dach) [listing 1 of 2 here]”, for which, in the series listed under Rattus norvegicus [2], the LD50 was 104 mg/kg.

The substance “Pt (2,2-diethylhexanoato)2((S,S)-dach) [listing 2 of 2 here]” had a T/C in the series with Mus musculus [1] of 190%.

Consider “Pt (2,2-diethyl-4-methylpentanoato)2((R,R)-dach) [listing 1 of 2 here]”, for which the LD50 in the series listed under Rattus norvegicus [2] turned out to be 62.3 mg/kg.

For the substance “Pt (2,2-dimethyloctanoato)2((S,S)-dach) [listing 2 of 2 here]”, the T/C in the series on Mus musculus [1] worked out at 150%.

For “Pt (2,2-diethyl-4-methylpentanoato)2((R,R)-dach) [listing 2 of 2 here]”, the T/C came out at 185% in the series with Mus musculus [3], 225% with Mus musculus [1] and 257% in the series on Mus musculus [4].

Take “Pt (2,2-dimethyloctanoato)2((R,R)-dach) [listing 2 of 2 here]”: the T/C in the series with Mus musculus [3] was found to be 355%; in the series on Mus musculus [1], 234%; in the series with Mus musculus [4] it was 257%.

Usually T/C stands for the result in the treated group divided by that in the control group, in per cent. By LD50 is commonly meant the dose expected to kill half of the subjects tested. The low end stands for a more toxic substance, the high end for a less toxic substance.
